Calls of active or inactive are those of the source.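 Rule for the calls, unless noted: active = viability at or under a set limit in both replicates, limit being median viability minus 3 SD (cut at about 48% in these data, passing the limit was not always enough); inconclusive = at or under the limit in just one replicate; inactive = at or above the limit in both replicates.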
Tests used:
[1] = reducers of endogenous Her2 protein level, primary screen, SKBR3 breast tumor cells, AlphaScreen, ATP viability (AID 461;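 active = Her2 level under about 52% in both replicate screens, with viability over 70% of control, limit read from the data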;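 for Her2 level: lower value means less Her2 protein in the cells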;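 for viability: percent of carrier control wells set as 100% viability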); details: 18-24 h, measured here: SKBR3 viability, ATP luminescence, at 10 µM
[2] = target: Receptor tyrosine-protein kinase erbB-2 (Homo sapiens) (UniProt P04626); test: as above; details: 18-24 h, at 10 µM, stronger effect = lower value
[3] = SK-BR-3 cell growth inhibitors, pilot screen, 24 h, human (AID 572;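 active = viability at or below 10% of carrier control in both of two separate runs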;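 note: compound exposure lasted between 18 and 24 h rather than exactly 24 h; 100% = carrier-treated control wells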); details: SK-BR-3 viability, CellTiter-Glo luminescence, at 10 µM, stronger effect = lower value
[4] = HUVEC growth inhibition – cell-based, human, primary screen (AID 575;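 active = viability at or below 30% in both replicate assays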;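 note: 100% = median of untreated cell wells with 0.1% DMSO on each plate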); details: HUVEC proliferation, CellTiter-Glo luminescence, 72 h; at 10 µM; stronger effect = lower value
Summary of the method: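 Timing: 72 h treatment at 37 °C; material: HUVEC primary cells; technique: CellTiter-Glo luminescence measuring cellular ATP; controls: vehicle and MePR control wells; measure: percent of median DMSO-control luminescence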

[5] = growth inhibitors of H69AR lung tumor, primary screen, human, duplicate replicates (AID 580); details: H69AR lung tumor cells viability, ATP luminescence, 72 h; at 10 µM; stronger effect = lower value;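 note: 100% = mean luminescence of untreated wells and 0% = no signal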
[6] = reversal of MRP1-mediated doxorubicin resistance, pilot screen, H69AR cells, doxorubicin co-treatment (AID 601;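 active = viability loss from added drug above about 55%, and viability with drug at most 40%, in both replicates, limit read from the data, passing the limit was not always enough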); details: CellTiter-Glo, 72 h, at 10 µM; for differential viability (reversal): stronger effect = higher value
[7] = 384-well plate pilot, post-Golgi transport modulator project, inhibition of yeast transport mutant growth (AID 636; in the data active = inhibition above about 31%); details: absorbance 615 nm, about 18 h, stronger effect = higher value
[8] = growth suppression of yeast trafficking mutant, preliminary HTS, modulators of trafficking downstream of Golgi apparatus project, 1536-format plate, OD 615 nm (AID 637; in the data active = inhibition above about 30%); details: yeast transport mutant growth, absorbance 615 nm, 18 h; stronger effect = higher value
[9] = H69AR cells + 2 uM doxorubicin, measured here: viability with 2 uM doxorubicin, stronger effect = lower value
[10] = H69AR cells, compound alone cytotoxicity

Receptor tyrosine-protein kinase erbB-2 (Homo sapiens), sequence (P04626 whole entry, looked up): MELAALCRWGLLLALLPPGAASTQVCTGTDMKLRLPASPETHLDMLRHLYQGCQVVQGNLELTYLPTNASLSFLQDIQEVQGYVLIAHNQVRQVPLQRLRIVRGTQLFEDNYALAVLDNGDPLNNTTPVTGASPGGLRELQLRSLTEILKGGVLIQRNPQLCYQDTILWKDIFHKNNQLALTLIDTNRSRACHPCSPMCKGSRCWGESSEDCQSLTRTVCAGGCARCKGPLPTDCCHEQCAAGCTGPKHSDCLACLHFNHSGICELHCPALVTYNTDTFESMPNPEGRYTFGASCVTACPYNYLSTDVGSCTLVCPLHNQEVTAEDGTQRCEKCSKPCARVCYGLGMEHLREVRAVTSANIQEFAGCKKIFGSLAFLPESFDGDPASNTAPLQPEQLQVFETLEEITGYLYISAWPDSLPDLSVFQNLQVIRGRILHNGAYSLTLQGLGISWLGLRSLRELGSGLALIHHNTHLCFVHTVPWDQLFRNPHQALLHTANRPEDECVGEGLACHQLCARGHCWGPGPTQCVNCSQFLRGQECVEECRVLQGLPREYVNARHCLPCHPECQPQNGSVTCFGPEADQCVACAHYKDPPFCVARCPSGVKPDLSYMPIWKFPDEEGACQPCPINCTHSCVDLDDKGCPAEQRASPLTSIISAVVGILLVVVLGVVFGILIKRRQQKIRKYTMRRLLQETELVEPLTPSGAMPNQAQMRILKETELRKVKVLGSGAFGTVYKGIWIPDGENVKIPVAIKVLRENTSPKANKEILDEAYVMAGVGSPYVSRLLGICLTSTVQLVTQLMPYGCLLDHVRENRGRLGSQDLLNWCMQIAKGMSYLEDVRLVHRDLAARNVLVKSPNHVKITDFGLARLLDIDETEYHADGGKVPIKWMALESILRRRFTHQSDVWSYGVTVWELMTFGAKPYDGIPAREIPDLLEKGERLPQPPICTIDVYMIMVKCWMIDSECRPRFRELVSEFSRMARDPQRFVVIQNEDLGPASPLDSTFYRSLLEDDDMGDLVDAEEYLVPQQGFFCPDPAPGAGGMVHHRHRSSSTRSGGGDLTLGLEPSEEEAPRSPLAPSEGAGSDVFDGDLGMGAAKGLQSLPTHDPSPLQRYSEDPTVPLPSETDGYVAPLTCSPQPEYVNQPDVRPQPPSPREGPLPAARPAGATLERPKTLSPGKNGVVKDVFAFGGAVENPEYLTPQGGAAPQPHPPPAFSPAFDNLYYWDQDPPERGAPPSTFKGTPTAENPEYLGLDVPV

SMILES | viability [1] | Her2 level [2] | viability [3] | viability [4] | viability [5] | differential viability (reversal) ([6]; H69AR cells + 2 uM doxorubicin) | viability [6, 9] | viability [6, 10] | inhibition [7] | inhibition [8]
N#CC1=C(N)SC(N)=C(C#N)C1c1ccc(C(F)(F)F)cc1 | 90% | 104% (inactive) | 90% (inactive) | 56.3% (inactive) | 84.3% (inactive) | -4.95% (inactive) | 89.3% | 84.3% | 5.58% (inactive) | 0.82% (inactive)
CC(C)CCNC(=O)NC(=O)CN1C(=O)NC2(CCCCC2)C1=O | 90% | 120% (inactive) | 90% (inactive) | 104% (inactive) | 96.9% (inactive) | -4.12% (inactive) | 101% | 96.9% | 1.32% (inactive) | 10.9% (inactive)
CC(Sc1nc(-c2ccccc2)cc(C(F)(F)F)n1)C(=O)N1CCC(C(N)=O)CC1 (stereo not given) | 100% | 87.5% (inactive) | 100% (inactive) | 85.6% (inactive) | 91.1% (inactive) | -1.27% (inactive) | 92.3% | 91.1% | -0.91% (inactive) | 11% (inactive)
O=C(CN1CCOCC1)N1CCN(C(=O)CN2CCOCC2)CC1 | 102% | 99.5% (inactive) | 102% (inactive) | 93.7% (inactive) | 104% (inactive) | 15.6% (inactive) | 88.9% | 104% | -3.73% (inactive) | 1.97% (inactive)
COc1ccc(NC(=O)Nc2ccc(C)cc2OC(F)F)cc1OC | 95% | 79.5% (inactive) | 95% (inactive) | 88% (inactive) | 93% (inactive) | 6.81% (inactive) | 86.1% | 93% | -3.95% (inactive) | -6.67% (inactive)
CC(C)Oc1ccc(-c2nn(-c3ccccc3)cc2/C=c2\sc3ncnn3c2=O)cc1 | 84% | 106% (inactive) | 84% (inactive) | 71.5% (inactive) | 98.1% (inactive) | 8.19% (inactive) | 89.9% | 98.1% | 5.92% (inactive) | -1.82% (inactive)
CCOC(=O)C1CCCN(c2c(N3CCN(c4ccccn4)CC3)c(=O)c2=O)C1 (stereo not given) | 86.5% | 104% (inactive) | 86.5% (inactive) | 86.7% (inactive) | 102% (inactive) | 15% (inactive) | 86.5% | 102% | 0% (inactive) | -2.46% (inactive)
COc1ccc(N2CCN(Cc3nc4c(c(=O)[nH]c(=O)n4C)n3CC(C)=O)CC2)cc1 | 98.5% | 102% (inactive) | 98.5% (inactive) | 101% (inactive) | 95.4% (inactive) | 10.4% (inactive) | 84.9% | 95.4% | 0% (inactive) | 0.17% (inactive)
COc1cccc2cc(C(=O)N3CCN(C45CC6CC(CC(C6)C4)C5)CC3)c(=O)oc12 | 93.5% | 92% (inactive) | 93.5% (inactive) | 81.8% (inactive) | 107% (inactive) | 12.5% (inactive) | 94.7% | 107% | -3.16% (inactive) | -9.52% (inactive)
O=C(O)CN1C(=O)C2(OCCCO2)c2ccccc21 | 86.5% | 102% (inactive) | 86.5% (inactive) | 101% (inactive) | 85.1% (inactive) | -0.23% (inactive) | 85.4% | 85.1% | -0.91% (inactive) | 0.49% (inactive)
CCOc1cc(C(=O)NCc2ccncc2)cc(OCC)c1OCC | 117% | 92% (inactive) | 117% (inactive) | 94.4% (inactive) | 90.7% (inactive) | 2.97% (inactive) | 87.7% | 90.7% | -6.27% (inactive) | -4.76% (inactive)
CCCCOc1cccc(NC(=O)CSc2nccn2C)c1 | 107% | 81.5% (inactive) | 107% (inactive) | 99.9% (inactive) | 85.3% (inactive) | -1.98% (inactive) | 87.3% | 85.3% | -7.03% (inactive) | 0.5% (inactive)
COC(=O)Cn1c2c(c3cc(C)ccc31)CCCC2 | 83% | 99% (inactive) | 83% (inactive) | 103% (inactive) | 102% (inactive) | 8.28% (inactive) | 94.1% | 102% | -4.74% (inactive) | 4.75% (inactive)
c1ccc(Oc2ccc(-n3cnnn3)cc2)cc1 | 102% | 122% (inactive) | 102% (inactive) | 95.7% (inactive) | 94.2% (inactive) | 15.4% (inactive) | 78.8% | 94.2% | -0.52% (inactive) | -12.2% (inactive)
CCN(c1ccc(OC)cc1)S(=O)(=O)c1ccc2c(c1)CCN2C(=O)CCC(=O)O | 115% | 97.5% (inactive) | 115% (inactive) | 88.9% (inactive) | 92.4% (inactive) | 2.4% (inactive) | 90% | 92.4% | -3.55% (inactive) | -2.06% (inactive)
COc1ccc(C)cc1NC(=O)CSc1nnnn1Cc1ccccc1 | 83% | 96.5% (inactive) | 83% (inactive) | 82.1% (inactive) | 96.8% (inactive) | 6% (inactive) | 90.8% | 96.8% | -1.49% (inactive) | -2.62% (inactive)
Cc1nc2ccccc2c(=O)n1CC(=O)N1CCOCC1 | 120% | 90.5% (inactive) | 120% (inactive) | 107% (inactive) | 90.4% (inactive) | -9.46% (inactive) | 99.8% | 90.4% | 0.67% (inactive) | -4.35% (inactive)
CCCC(C)c1nnc(NC(=O)C2CCCO2)s1 (stereo not given) | 126% | 91% (inactive) | 126% (inactive) | 95.8% (inactive) | 93.9% (inactive) | 0.895% (inactive) | 93% | 93.9% | -7.33% (inactive) | -3.06% (inactive)
CNC(=O)CC(C(=O)O)c1ccc(OC(C)C)cc1 (stereo not given) | 105% | 85.5% (inactive) | 105% (inactive) | 92.3% (inactive) | 90% (inactive) | 4.31% (inactive) | 85.7% | 90% | -5.07% (inactive) | 1.75% (inactive)
COc1ccc2c(=O)c3c(=O)n(Cc4ccco4)c(C(C)C)nc3oc2c1 | 96% | 93% (inactive) | 96% (inactive) | 101% (inactive) | 99.4% (inactive) | 9.28% (inactive) | 90.1% | 99.4% | -3.73% (inactive) | -9.52% (inactive)
Cc1nc2sc(C(c3ccccc3)N3CCN(c4ccccc4F)CC3)c(O)n2n1 (stereo not given) | 91.5% | 93.5% (inactive) | 91.5% (inactive) | 97.6% (inactive) | 100% (inactive) | 2.07% (inactive) | 98.1% | 100% | 0% (inactive) | -7.7% (inactive)
CC1Oc2ccccc2N(CC(=O)N(Cc2ccccc2)Cc2ccccn2)C1=O (stereo not given) | 108% | 100% (inactive) | 108% (inactive) | 110% (inactive) | 88.6% (inactive) | -1.47% (inactive) | 90.1% | 88.6% | -5.54% (inactive) | -10% (inactive)
Cc1cccc(Nc2nc3c(c(=O)n(C)c(=O)n3C)n2Cc2ccccc2)c1 | 122% | 87% (inactive) | 122% (inactive) | 93.2% (inactive) | 96.6% (inactive) | -0.855% (inactive) | 97.5% | 96.6% | -4.32% (inactive) | 2.86% (inactive)
CN(C)S(=O)(=O)c1ccc(C(=O)Nc2ccccc2C(=O)O)cc1 | 102% | 88.5% (inactive) | 102% (inactive) | 102% (inactive) | 94.6% (inactive) | -1.06% (inactive) | 95.7% | 94.6% | -3.03% (inactive) | -3.17% (inactive)
CCCN(CCC)S(=O)(=O)c1ccc(C(=O)Nc2nnc(-c3cccc(OC)c3)o2)cc1 | 98.5% | 89% (inactive) | 98.5% (inactive) | 8.23% (active) | 15.3% (active) | -7.05% (inactive) | 22.3% | 15.3% | -5.79% (inactive) | -1.64% (inactive)
O=C(Nc1ccc(Br)cc1F)c1sccc1-n1cccc1 | 87.5% | 72.5% (inactive) | 87.5% (inactive) | 93.5% (inactive) | 83.1% (inactive) | 1.42% (inactive) | 81.7% | 83.1% | -5.66% (inactive) | -8.67% (inactive)
CCOc1ccc(C(=O)N2CCC(C(=O)c3ccc4c(c3)OCCO4)CC2)cc1 | 84.5% | 79.5% (inactive) | 84.5% (inactive) | 77.8% (inactive) | 86.3% (inactive) | 0.19% (inactive) | 86.1% | 86.3% | -4.61% (inactive) | -6.91% (inactive)
Cc1nnc(SCC(=O)NCCN2C(=O)CSC2=O)s1 | 96.5% | 102% (inactive) | 96.5% (inactive) | 114% (inactive) | 98.3% (inactive) | -1.88% (inactive) | 100% | 98.3% | -3.24% (inactive) | 0.63% (inactive)
